Data as given in PMC4062594 (Nature chemical biology, 2014).

Assays:
PTP1B (1-367) = biological target: T1, PTP1B (1-367) (Homo sapiens, UniProt P18031); assay: PTP assay, truncation mutant; format: biochemical; settings: similar to PTP1B1-321
T1 sequence (P18031 1-367): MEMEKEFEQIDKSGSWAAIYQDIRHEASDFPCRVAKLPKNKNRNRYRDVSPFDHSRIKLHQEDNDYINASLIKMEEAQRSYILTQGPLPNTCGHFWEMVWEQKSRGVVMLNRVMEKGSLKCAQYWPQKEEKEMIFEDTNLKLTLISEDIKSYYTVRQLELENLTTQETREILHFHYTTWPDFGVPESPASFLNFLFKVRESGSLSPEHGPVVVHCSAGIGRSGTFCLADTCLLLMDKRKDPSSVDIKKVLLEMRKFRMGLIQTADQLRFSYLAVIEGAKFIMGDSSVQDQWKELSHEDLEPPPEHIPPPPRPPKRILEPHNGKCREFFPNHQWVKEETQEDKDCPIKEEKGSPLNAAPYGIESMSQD
Procedure, shortened: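 Continuous fluorescence PTP assay with 10 nM purified PTP1B and 10 μM DiFMUP substrate. Emission at 450 nm was monitored for 20 minutes.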

PTP1B1-405 = biological target: T2, PTP1B1-405 (Homo sapiens, UniProt P18031); assay: Binding of recombinant protein to bead-immobilized compound; settings: in vitro
T2 sequence (P18031 1-405): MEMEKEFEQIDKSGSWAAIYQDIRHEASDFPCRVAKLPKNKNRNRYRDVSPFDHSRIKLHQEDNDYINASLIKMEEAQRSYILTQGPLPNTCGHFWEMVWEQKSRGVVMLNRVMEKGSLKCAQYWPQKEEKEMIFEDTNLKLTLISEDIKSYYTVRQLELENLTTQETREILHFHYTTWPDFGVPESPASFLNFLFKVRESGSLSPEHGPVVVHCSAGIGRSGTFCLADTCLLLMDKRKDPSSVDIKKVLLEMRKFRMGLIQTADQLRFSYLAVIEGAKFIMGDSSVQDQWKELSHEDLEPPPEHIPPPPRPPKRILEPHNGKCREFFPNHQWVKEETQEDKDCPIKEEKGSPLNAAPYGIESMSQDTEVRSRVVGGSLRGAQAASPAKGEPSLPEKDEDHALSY
Procedure, shortened: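 Beads were washed in the same buffer plus 0.01% NP-40 and 1% glycerol, then heat-eluted in SDS sample buffer. Eluates were run on 10% SDS-PAGE and stained with Coomassie or silver.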

[1] = system: panel of breast cancer cells; assay: Annexin/PI staining; format: cell-based; settings: cells sensitive to Lapatinib
Procedure, shortened: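 Cells (1 × 10^5) plated in 6-well plates in growth medium, left untreated or given test compound at 2 and 5 μM. Stained with annexin and PI per kit instructions, then analysed by flow cytometry.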

inhibitory potency compared to PTP1B1-405 and PTP1B1-394 (PTP1B (1-367)): lower | binding to bead-immobilized compound (PTP1B1-405): bound
SMILES: CC(C)[C@@H](CC[C@@H](C)[C@H]1CC[C@H]2[C@@H]3[C@H](O)C[C@H]4C[C@@H](NCCCNCCCCNCCCN)CC[C@]4(C)[C@H]3CC[C@]12C)OS(=O)(=O)O [MSI-1436, Trodusquemine]
apoptosis [1]: limited effect on apoptosis
